# System: MS2 coat protein
# Assay: apparent Kd, MS2 coat protein; higher = weaker binding; RNA-MaP array
# In short: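 Designed RNAs were transcribed on an Illumina sequencing chip from sequenced DNA templates. They were incubated at room temperature with fluorescently labeled MS2 coat protein at 1.5 nM to 3 μM, for 0.8–1.5 h at the lowest to 10–20 min at the highest concentrations, in Tris-HCl pH 7.5 buffer with KCl, MgCl2, BSA, DTT, tRNA and Tween20, with or without input ligand. Apparent Kd is the median of per-cluster binding-curve fits. Designs measured on fewer than 10 clusters were excluded.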
# [1] = designed as: OFF switch for flavin mononucleotide, no ligand
# [2] = ligand present: flavin mononucleotide, designed as: OFF switch for flavin mononucleotide
# [3] = designed as: ON switch for flavin mononucleotide, no ligand
# [4] = ligand present: flavin mononucleotide, designed as: ON switch for flavin mononucleotide
# [5] = designed as: OFF switch for tryptophan, no ligand
# [6] = ligand present: tryptophan, designed as: OFF switch for tryptophan
Sequence,apparent Kd [1],apparent Kd [2],apparent Kd [3],apparent Kd [4],also measured
GGAUCACAUGAGGAUCACCCAUGUCAGGAUAUUAUGCCCUCCCAGUUGCUGAGACAUUUAAGAAGGGACGUGUA,13.5 nM,14.3 nM,–,–,–
AAAUUAACGAAGAAGGCCUGACGACAUGACUACAUGAGGAUCACCCAUGUUGCAGCACAAUAUAAGGAGGAUAUUCGACAAGCU,–,–,10.2 nM,6.86 nM,–
GGUAUCGUAGGAUAUUAAUGUAGCCACAUGAGGAUCACCCAUGUAGUUCUAGUGGACCGUUAAGAAGGACGUGAUC,66.1 nM,82.8 nM,–,–,–
CCUUCCUAGUGAGGAUAUCGGCUUGGACUCGAGCGAGAAGGCACCUAAUCGAAGAACUUUUAUCCACAUGAGGAUCACCCAUGU,–,–,11.8 nM,11.1 nM,–
GAUUCACAUGAGGAUCACCCAUGUCAGGAUAUGACUUGAGCUGUCUCCGAUCGAGCCAUCAGAAGGGACUGGAA,30 nM,27.8 nM,–,–,–
GCUAGACAUGAGGAUCACCCAUGUGAGGAUAUUAGCCAAUCGAGUAAUCCGCUAUAGUUAAGAAGGCACGUGAU,16.7 nM,16 nM,–,–,–
GCGUGACAUGAGGAUCACCCAUGUGGCCUCGGGCUAGGAUAUGCUGAUAUACUCACCACCGCAGAAGGAGCUUCAC,–,–,142 nM,131 nM,–
UGUUUGCAAAGAGGAUAUUGGCCAACUGCUGGACAAGAAGGCUUUUAACAAGAUCCUUACAUGAGGAUCACCCAUGUUAGCGUA,69.2 nM,115 nM,–,–,–
UCCUAUUCAGGAUAUGCGACACGAAACAUGAGGAUCACCCAUGUCUGGGCACCUCAAAGCGCAGAAGGGAACAACG,665 nM,321 nM,–,–,–
AAUACAGCUACGGCCGCCACUUUAACUUGGUAUGGGUCCUUCACAAACAUGAGGAUCACCCAUGUAAGGACCGGGUAGCCUUGUU,–,–,–,–,apparent Kd [5]: 21.1 nM; apparent Kd [6]: 35 nM
AUAUUUUUGUAAUGACAUGAGGAUCACCCAUGUAUCAAUGUAAGAAGGAGGAAAUAAACACGAUCCUAGGAUAUUAGGUGAUUA,–,–,44.5 nM,35.3 nM,–
UCCGGACGUUCGGCCGCCACUAAUUUACAUGAGGAUCACCCAUGUGCCAGUGGUCCGCAGAGUAAUAGGACCGGGAACCUUGGCU,–,–,–,–,apparent Kd [5]: 25.9 nM; apparent Kd [6]: 29.2 nM
UAGCGUUCCUCAGGAUAUCCUUAAGUGGACAUGAGGAUCACCCAUGUGUGAUUCUGGGUGUUAUGGGAGAAGGGAGGGUGAUGA,300 nM,47.5 nM,–,–,–
CUUCCACGAGGAUAUCCGUUAACGGACAUGAGGAUCACCCAUGUUAUCCUCACGUCAGCAGGAGAAGGCGUCUCAU,22.5 nM,33 nM,–,–,–
CUCGGAACAAUCGAUACCAGUUCUCAUGGAUUGCAGCAGUACAUGAGGAUCACCCAUGUAAACCCUUGGCAGCGAAGAACAAGAC,–,–,–,–,"apparent Kd (designed as: OFF switch for theophylline, no ligand): 32.7 nM; apparent Kd (ligand present: theophylline, designed as: OFF switch for theophylline): 55.3 nM"
GAAUAAAAUAUAAUAAGAAAACAUGAGGAUCACCCAUGUACAAGAAGGGAGAAACUUAACAUAACUCAGGAUAUUGUUAUAUCA,–,–,28.9 nM,22.2 nM,–
CGGAAACAUGAGGAUCACCCAUGUGUAGAAAAGACAGGAUAUGACAAGGGCUUGAAGUGCUCAGAAGGGUCUGGAC,–,–,15.4 nM,11.2 nM,–
AAGUACUUUGAGAAGGACCUCUCGAACAUGAGGAUCACCCAUGUCACGGAGUACCCGAUCGGCUGGUAGGAUAUCAUGGUACCG,–,–,9.89 nM,8.15 nM,–
UGAAACUAGCCUAAGGAUAUAUAAGUGUGAACAUGAGGAUCACCCAUGUAUGGGAACAAGUGCUGAUAGAAGGUAGGAAUCUCCAA,–,–,80.3 nM,43.2 nM,–
AAUAAGUUAGGAUAUUCAGGAGCAGCGCAAUGGUACGAGUCGAAGAAGGAACAUGAGGAUCACCCAUGUGAACC,11.2 nM,11.5 nM,–,–,–
GCGCUAUUUAUUGAUACCAGAUACAGGAAUCACAUGAGGAUCACCCAUGUGGAAUGAAGGAUCCCUUGGCAGCAAUAGUCAAAAU,–,–,–,–,"apparent Kd (designed as: ON switch for theophylline, no ligand): 17.8 nM; apparent Kd (ligand present: theophylline, designed as: ON switch for theophylline): 10.8 nM"

# From the EternaBench riboswitch data
